# Laboratory results: ChEMBL document CHEMBL4689842, “EUbOPEN Chemogenomics Library wave 1” (2021)
# What was measured:
# Format in all cases: toxicity, cell-based
# Fibroblast = assay: Multiplex assay against human fibroblast
# In short: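 At seeding, live cells were stained with Hoechst33342, BioTracker Green Microtubule Cytoskeleton Dye, MitoTracker Red and Annexin V Alexa Fluor 680. After compound addition they were imaged on a CQ1 microscope at 37°C and 5% CO2, and CellPathfinder machine-learning gating sorted them into Hoechst high-intensity objects or normal cells, with normal cells further split into healthy, pyknosed or fragmented nuclei and pyknosed cells into mitotic or apoptotic. Tubulin, mitochondrial-mass and membrane-permeability phenotypes are given as per cents of cells with healthy nuclei.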
# U2OS = assay: Incucyte cell viability with U2OS; details: human, 10 µM, compound concentration 10 uM; also: filed as whole numbers so only -1 and 0 and 1 occur
# HEK-293T = assay: Incucyte cell viability with HEK293T; details: human, 10 µM, compound concentration 10 uM; also: filed as whole numbers so only -1 and 0 and 1 occur
# [1] = 12 h, 1 µM, compound concentration 1 uM, replicate 1
# [2] = 12 h, 1 µM, compound concentration 1 uM, replicate 2
# [3] = 12 h, 10 µM, compound concentration 10 uM, replicate 1
# [4] = 12 h, 10 µM, compound concentration 10 uM, replicate 2
# [5] = 24 h, 1 µM, compound concentration 1 uM, replicate 1
# [6] = 24 h, 1 µM, compound concentration 1 uM, replicate 2
# [7] = 24 h, 10 µM, compound concentration 10 uM, replicate 1
# [8] = 24 h, 10 µM, compound concentration 10 uM, replicate 2
# [9] = 48 h, 1 µM, compound concentration 1 uM, replicate 1
# [10] = 48 h, 1 µM, compound concentration 1 uM, replicate 2
# [11] = 48 h, 10 µM, compound concentration 10 uM, replicate 1
# [12] = 48 h, 10 µM, compound concentration 10 uM, replicate 2
# [13] = 0 h, replicate number 1, timepoint 0 hours
# [14] = 12 h, replicate number 1, timepoint 12 hours
# [15] = 18 h, replicate number 1, timepoint 18 hours
# [16] = 24 h, replicate number 1, timepoint 24 hours
smiles,measurement,setting,value
CN1C(=O)[C@@H](NC(=O)c2cc3ccccc3[nH]2)N=C(c2ccccc2)c2ccccc21 [DEVAZEPIDE],Population Apoptotic (%),Fibroblast; [1],72%
same,Population Fragmented Nuclei (%),Fibroblast; [1],21%
same,Population Healthy Nuclei (%),Fibroblast; [1],36%
same,Population Hoechst High Intensity Objects (%),Fibroblast; [1],13%
same,Population Membrane Permeable-Phenotype (%),Fibroblast; [1],34%
same,Population Mitochondria Different-Phenotype (%),Fibroblast; [1],3%
same,Population Mitotic Cells (%),Fibroblast; [1],27%
same,Population Normal (%),Fibroblast; [1],87%
same,Population Pyknosed Nuclei (%),Fibroblast; [1],41%
same,Population Tubulin-Different-Phenotype (%),Fibroblast; [1],56%
same,Total Cell Count,Fibroblast; [1],100
same,Population Apoptotic (%),Fibroblast; [2],33%
same,Population Fragmented Nuclei (%),Fibroblast; [2],4%
same,Population Healthy Nuclei (%),Fibroblast; [2],85%
same,Population Hoechst High Intensity Objects (%),Fibroblast; [2],5%
same,Population Membrane Permeable-Phenotype (%),Fibroblast; [2],9%
same,Population Mitochondria Different-Phenotype (%),Fibroblast; [2],23%
same,Population Mitotic Cells (%),Fibroblast; [2],66%
same,Population Normal (%),Fibroblast; [2],94%
same,Population Pyknosed Nuclei (%),Fibroblast; [2],9%
same,Population Tubulin-Different-Phenotype (%),Fibroblast; [2],10%
same,Total Cell Count,Fibroblast; [2],68
same,Population Apoptotic (%),Fibroblast; [3],67%
same,Population Fragmented Nuclei (%),Fibroblast; [3],18%
same,Population Healthy Nuclei (%),Fibroblast; [3],48%
same,Population Hoechst High Intensity Objects (%),Fibroblast; [3],16%
same,Population Membrane Permeable-Phenotype (%),Fibroblast; [3],42%
same,Population Mitochondria Different-Phenotype (%),Fibroblast; [3],15%
same,Population Mitotic Cells (%),Fibroblast; [3],32%
same,Population Normal (%),Fibroblast; [3],83%
same,Population Pyknosed Nuclei (%),Fibroblast; [3],33%
same,Population Tubulin-Different-Phenotype (%),Fibroblast; [3],68%
same,Total Cell Count,Fibroblast; [3],112
same,Population Apoptotic (%),Fibroblast; [4],33%
same,Population Fragmented Nuclei (%),Fibroblast; [4],20%
same,Population Healthy Nuclei (%),Fibroblast; [4],75%
same,Population Hoechst High Intensity Objects (%),Fibroblast; [4],7%
same,Population Membrane Permeable-Phenotype (%),Fibroblast; [4],37%
same,Population Mitochondria Different-Phenotype (%),Fibroblast; [4],48%
same,Population Mitotic Cells (%),Fibroblast; [4],66%
same,Population Normal (%),Fibroblast; [4],92%
same,Population Pyknosed Nuclei (%),Fibroblast; [4],5%
same,Population Tubulin-Different-Phenotype (%),Fibroblast; [4],66%
same,Total Cell Count,Fibroblast; [4],65
same,Population Apoptotic (%),Fibroblast; [5],44%
same,Population Fragmented Nuclei (%),Fibroblast; [5],25%
same,Population Healthy Nuclei (%),Fibroblast; [5],46%
same,Population Hoechst High Intensity Objects (%),Fibroblast; [5],13%
same,Population Membrane Permeable-Phenotype (%),Fibroblast; [5],21%
same,Population Mitochondria Different-Phenotype (%),Fibroblast; [5],14%
same,Population Mitotic Cells (%),Fibroblast; [5],56%
same,Population Normal (%),Fibroblast; [5],86%
same,Population Pyknosed Nuclei (%),Fibroblast; [5],27%
same,Population Tubulin-Different-Phenotype (%),Fibroblast; [5],73%
same,Total Cell Count,Fibroblast; [5],104
same,Population Apoptotic (%),Fibroblast; [6],37%
same,Population Fragmented Nuclei (%),Fibroblast; [6],7%
same,Population Healthy Nuclei (%),Fibroblast; [6],82%
same,Population Hoechst High Intensity Objects (%),Fibroblast; [6],1%
same,Population Membrane Permeable-Phenotype (%),Fibroblast; [6],3%
same,Population Mitochondria Different-Phenotype (%),Fibroblast; [6],10%
same,Population Mitotic Cells (%),Fibroblast; [6],62%
same,Population Normal (%),Fibroblast; [6],98%
same,Population Pyknosed Nuclei (%),Fibroblast; [6],10%
same,Population Tubulin-Different-Phenotype (%),Fibroblast; [6],6%
same,Total Cell Count,Fibroblast; [6],79
same,Population Apoptotic (%),Fibroblast; [7],43%
same,Population Healthy Nuclei (%),Fibroblast; [7],54%
same,Population Hoechst High Intensity Objects (%),Fibroblast; [7],12%
same,Population Membrane Permeable-Phenotype (%),Fibroblast; [7],34%
same,Population Mitochondria Different-Phenotype (%),Fibroblast; [7],9%
same,Population Mitotic Cells (%),Fibroblast; [7],56%
same,Population Normal (%),Fibroblast; [7],87%
same,Population Pyknosed Nuclei (%),Fibroblast; [7],16%
same,Population Tubulin-Different-Phenotype (%),Fibroblast; [7],55%
same,Total Cell Count,Fibroblast; [7],108
same,Population Apoptotic (%),Fibroblast; [8],92%
same,Population Fragmented Nuclei (%),Fibroblast; [8],28%
same,Population Healthy Nuclei (%),Fibroblast; [8],49%
same,Population Hoechst High Intensity Objects (%),Fibroblast; [8],7%
same,Population Membrane Permeable-Phenotype (%),Fibroblast; [8],19%
same,Population Mitochondria Different-Phenotype (%),Fibroblast; [8],45%
same,Population Mitotic Cells (%),Fibroblast; [8],7%
same,Population Normal (%),Fibroblast; [8],92%
same,Population Pyknosed Nuclei (%),Fibroblast; [8],22%
same,Population Tubulin-Different-Phenotype (%),Fibroblast; [8],51%
same,Total Cell Count,Fibroblast; [8],68
same,Population Apoptotic (%),Fibroblast; [9],53%
same,Population Fragmented Nuclei (%),Fibroblast; [9],35%
same,Population Healthy Nuclei (%),Fibroblast; [9],46%
same,Population Hoechst High Intensity Objects (%),Fibroblast; [9],22%
same,Population Membrane Permeable-Phenotype (%),Fibroblast; [9],36%
same,Population Mitochondria Different-Phenotype (%),Fibroblast; [9],18%
same,Population Mitotic Cells (%),Fibroblast; [9],46%
same,Population Normal (%),Fibroblast; [9],77%
same,Population Pyknosed Nuclei (%),Fibroblast; [9],18%
same,Population Tubulin-Different-Phenotype (%),Fibroblast; [9],66%
same,Total Cell Count,Fibroblast; [9],92
same,Population Apoptotic (%),Fibroblast; [10],0%
same,Population Fragmented Nuclei (%),Fibroblast; [10],19%
same,Population Healthy Nuclei (%),Fibroblast; [10],79%
same,Population Hoechst High Intensity Objects (%),Fibroblast; [10],7%
same,Population Membrane Permeable-Phenotype (%),Fibroblast; [10],14%
same,Population Mitochondria Different-Phenotype (%),Fibroblast; [10],3%
same,Population Mitotic Cells (%),Fibroblast; [10],100%
same,Population Normal (%),Fibroblast; [10],92%
same,Population Pyknosed Nuclei (%),Fibroblast; [10],0%
same,Population Tubulin-Different-Phenotype (%),Fibroblast; [10],54%
same,Total Cell Count,Fibroblast; [10],127
same,Population Apoptotic (%),Fibroblast; [11],66%
same,Population Fragmented Nuclei (%),Fibroblast; [11],44%
same,Population Healthy Nuclei (%),Fibroblast; [11],42%
same,Population Hoechst High Intensity Objects (%),Fibroblast; [11],12%
same,Population Membrane Permeable-Phenotype (%),Fibroblast; [11],22%
same,Population Mitochondria Different-Phenotype (%),Fibroblast; [11],12%
same,Population Mitotic Cells (%),Fibroblast; [11],33%
same,Population Normal (%),Fibroblast; [11],87%
same,Population Pyknosed Nuclei (%),Fibroblast; [11],12%
same,Population Tubulin-Different-Phenotype (%),Fibroblast; [11],57%
same,Total Cell Count,Fibroblast; [11],107
same,Population Apoptotic (%),Fibroblast; [12],100%
same,Population Fragmented Nuclei (%),Fibroblast; [12],37%
same,Population Healthy Nuclei (%),Fibroblast; [12],61%
same,Population Hoechst High Intensity Objects (%),Fibroblast; [12],8%
same,Population Membrane Permeable-Phenotype (%),Fibroblast; [12],29%
same,Population Mitochondria Different-Phenotype (%),Fibroblast; [12],11%
same,Population Mitotic Cells (%),Fibroblast; [12],0%
same,Population Normal (%),Fibroblast; [12],91%
same,Population Pyknosed Nuclei (%),Fibroblast; [12],1%
same,Population Tubulin-Different-Phenotype (%),Fibroblast; [12],61%
same,Total Cell Count,Fibroblast; [12],96
same,Growth Rate,U2OS; [13],0
same,Growth Rate,"U2OS; 6 h, replicate number 1, timepoint 6 hours",1
same,Growth Rate,U2OS; [14],1
same,Growth Rate,U2OS; [15],1
same,Growth Rate,"U2OS; 18 h, replicate number 2, timepoint 18 hours",0
same,Growth Rate,U2OS; [16],1
same,Growth Rate,"U2OS; 24 h, replicate number 2, timepoint 24 hours",0
same,Growth Rate,HEK-293T; [13],0
same,Growth Rate,"HEK-293T; 6 h, replicate number 2, timepoint 6 hours",1
same,Growth Rate,HEK-293T; [14],1
same,Growth Rate,"HEK-293T; 12 h, replicate number 2, timepoint 12 hours",0
same,Growth Rate,HEK-293T; [15],0
same,Growth Rate,HEK-293T; [16],0
